{"source": "paper PMC3205972", "about": "(Journal of medicinal chemistry, 2009)", "key": {"healthy mice": {"test_system": "healthy mice", "assay": "Chronic maximal tolerated dose in healthy mice", "format": "in vivo, mouse", "conditions": "i.v. 5, 10, 20, 40 and 80 mg/kg once a day during 5 consecutive days; 28 days"}, "A549 NSCLC cells [1]": {"test_system": "A549 NSCLC cells", "assay": "Soft-agar colony formation, anchorage-independent culture", "format": "cell-based, human", "conditions": "between 0.5 (p < 0.05) and 5 (p < 0.01) μM, 38 days"}, "U373 GBM cells [2]": {"test_system": "U373 GBM cells", "assay": "Quantitative videomicroscopy: cell growth", "format": "cell-based, human", "conditions": "5 μM, 72 h"}, "A549 NSCLC cells [3]": {"test_system": "A549 NSCLC cells", "assay": "Quantitative videomicroscopy: cell growth", "format": "cell-based, human", "conditions": "5 μM, 72 h"}, "[4]": {"test_system": "Normal Cell Lines (Wi38, WS1, NHDF)", "assay": "MTT colorimetric assay, mean over three normal cell lines", "format": "cell-based", "conditions": "read-out: IC50 In Vitro Growth Inhibitory Values, Normal Cell Lines, Mean ± SEM"}, "[5]": {"test_system": "cancer versus normal cell lines", "assay": "In vitro therapeutic ratio, cancer versus normal cell lines", "format": "cell-based", "outline": "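MTT colorimetric growth assay on human cancer and normal cell lines. Cells were plated for 24 h at 10,000 to 40,000 cells/mL, depending on cell type, then cultured 72 h with or without test compound. Formazan from mitochondrial MTT reduction was read at 570 nm (reference 630 nm), in sextuplicate. The ratio compares MTT growth-inhibitory IC50 between normal and cancer cells.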"}, "U373 GBM cells [6]": {"test_system": "U373 GBM cells", "assay": "Actin cytoskeleton organization by computer-assisted fluorescence microscopy", "format": "cell-based, human", "conditions": "5 μM for 6 hrs"}, "U373 GBM cells [7]": {"test_system": "U373 GBM cells", "assay": "Flow cytometry, annexin V / propidium iodide staining", "format": "cell-based, human", "conditions": "72 hrs"}, "CYP3A4": {"test_system": "CYP3A4", "conditions": "cited from earlier work"}, "SKMEL-28 melanoma cells": {"test_system": "SKMEL-28 melanoma cells", "assay": "MTT colorimetric assay, in vitro growth inhibition", "format": "cell-based, human"}, "B16F10 melanoma cells": {"test_system": "B16F10 melanoma cells", "assay": "MTT colorimetric assay, in vitro growth inhibition", "format": "cell-based, mouse"}, "[8]": {"test_system": "Hs683 anaplastic oligodendroglioma cells", "assay": "MTT colorimetric assay, in vitro growth inhibition", "format": "cell-based, human"}, "[9]": {"test_system": "Cancer Cell Lines (A549, OE21, Hs683, U373, SKMEL, B16F10)", "assay": "MTT colorimetric assay, mean over six cancer cell lines", "format": "cell-based", "conditions": "read-out: IC50 In Vitro Growth Inhibitory Values, Cancer Cell Lines, Mean ± SEM"}, "[10]": {"test_system": "A549 non-small-cell-lung cancer (NSCLC) cells", "assay": "MTT colorimetric assay, in vitro growth inhibition", "format": "cell-based, human"}, "[11]": {"test_system": "OE21 esophageal cancer cells", "assay": "MTT colorimetric assay, in vitro growth inhibition", "format": "cell-based, human"}, "[12]": {"test_system": "U373 glioblastoma (GBM) cells", "assay": "MTT colorimetric assay, in vitro growth inhibition", "format": "cell-based, human", "conditions": "72 h"}, "[13]": {"test_system": "MCF-7 breast cancer cells", "assay": "Flow cytometry, annexin V / propidium iodide staining", "format": "cell-based, human", "conditions": "1 μM for 72 hrs, positive control"}, "[14]": {"test_system": "glioma cells, which display resistance to proapoptotic stimuli", "conditions": "1 μM; cited from earlier work"}, "[15]": {"conditions": "read-out: In Vitro IC50 Growth Inhibitory Values, SKMEL, MTT, 72 h, concentrations of up to 10 μM"}, "[16]": {"conditions": "read-out: In Vitro IC50 Growth Inhibitory Values, B16F10, MTT, 72 h, concentrations of up to 10 μM"}, "[17]": {"conditions": "read-out: In Vitro IC50 Growth Inhibitory Values, Hs683, MTT, 72 h, concentrations of up to 10 μM"}, "[18]": {"conditions": "read-out: In Vitro IC50 Growth Inhibitory Values, A549, MTT, 72 h, concentrations of up to 10 μM"}, "[19]": {"conditions": "read-out: In Vitro IC50 Growth Inhibitory Values, OE21, MTT, 72 h, concentrations of up to 10 μM"}, "[20]": {"conditions": "read-out: In Vitro IC50 Growth Inhibitory Values, U373, MTT, concentrations of up to 10 μM"}}, "note": "Like-named read-outs stand apart in the source and are kept apart here.", "data": [{"compound": "O[C@H]1[C@H]2c3cc4c(cc3CN3CCC(=C[C@@H]1O)[C@H]23)OCO4", "note": "[compound 1, (1S,2S,12bS,12cS)-1,2-Diol,2,4,5,7,12b,12c-hexahydro-1H-[1,3]dioxolo[4,5-j]pyrrolo[3,2,1-de]phenanthridine]", "values": [{"measurement": "toxicity (body weight, death)", "setting": "healthy mice", "value": "no gross toxicity"}, {"measurement": "colony formation on soft agar", "setting": "A549 NSCLC cells [1]", "value": "significantly impairs colony formation"}, {"measurement": "in vitro growth inhibitory activity based on global growth rate (GGR)", "setting": "U373 GBM cells [2]", "value": "marked in vitro growth inhibitory activity"}, {"measurement": "in vitro growth inhibitory activity based on global growth rate (GGR)", "setting": "A549 NSCLC cells [3]", "value": "marked in vitro growth inhibitory activity"}, {"measurement": "IC50", "setting": "[4]", "value": "> 100", "unit": "µM"}, {"measurement": "Therapeutic ratio", "setting": "[5]; MTT IC50", "value": "> 15"}, {"measurement": "Therapeutic ratio", "setting": "[5]; MTT IC50, listed as Lycorine", "value": "at least 15"}, {"measurement": "Therapeutic ratio", "setting": "[5]; MTT IC50, listed as lycorine", "value": 15}, {"measurement": "levels of polymerized actin", "setting": "U373 GBM cells [6]", "value": "markedly increased the levels of polymerized actin"}, {"measurement": "pro-apoptotic effects (AV+ cells)", "setting": "U373 GBM cells [7]; 5 μM or 50 μM", "value": "did not induce pro-apoptotic effects"}, {"measurement": "non-apoptotic cell death (AV-/PI+ cells)", "setting": "U373 GBM cells [7]; 50 μM", "value": "induced non-apoptotic cell death"}, {"measurement": "CYP3A4 inhibitory activity", "setting": "CYP3A4", "value": "no CYP3A4 inhibitory activity"}]}, {"compound": "CC(=O)O[C@H]1[C@H]2c3cc4c(cc3CN3CCC(=C[C@@H]1OC(C)=O)[C@H]23)OCO4", "note": "[compound 3, (1S,2S,12bS,12cS)-1,2-Diol-2,4,5,7,12b,12c-hexahydro-1H-[1,3]dioxolo[4,5-j]pyrrolo[3,2,1-de]phenanthridine-1,2-diacetate]", "values": [{"measurement": "IC50", "setting": "SKMEL-28 melanoma cells; [15]", "value": "> 10", "unit": "µM"}]}, {"compound": "CC(=O)O[C@H]1C=C2CCN3Cc4cc5c(cc4[C@H]([C@@H]1O)[C@@H]23)OCO5", "note": "[compound 5, (1S,2S,12bS,12cS)-1,2-Diol-2,4,5,7,12b,12c-hexahydro-1H-[1,3]dioxolo[4,5-j]pyrrolo[3,2,1-de]phenanthridine-2-acetate]", "values": [{"measurement": "IC50", "setting": "B16F10 melanoma cells; Mus musculus, B16-F10, 72 h, read-out: IC50 In Vitro Growth Inhibitory Values", "value": "37.1 ± 2.8", "unit": "µM"}, {"measurement": "IC50", "setting": "[8]; Homo sapiens, Hs 683, 72 h, read-out: IC50 In Vitro Growth Inhibitory Values", "value": "43 ± 2", "unit": "µM"}, {"measurement": "IC50", "setting": "[4]", "value": "> 96.2", "unit": "µM"}, {"measurement": "Therapeutic ratio", "setting": "[5]; MTT IC50", "value": "> 2"}, {"measurement": "IC50", "setting": "[9]", "value": "59.3 ± 8.2", "unit": "µM"}, {"measurement": "IC50", "setting": "[10]; Homo sapiens, A549, 72 h, read-out: IC50 In Vitro Growth Inhibitory Values", "value": "47.6 ± 2.3", "unit": "µM"}, {"measurement": "IC50", "setting": "[11]; Homo sapiens, OE21, 72 h, read-out: IC50 In Vitro Growth Inhibitory Values", "value": "77.4 ± 3.1", "unit": "µM"}, {"measurement": "IC50", "setting": "[12]; Homo sapiens, U373 MG, read-out: IC50 In Vitro Growth Inhibitory Values", "value": "63.1 ± 4.1", "unit": "µM"}]}, {"compound": "O[C@H]1[C@H]2c3cc4c(cc3CN3CCC(=C[C@@H]1Cl)[C@H]23)OCO4", "note": "[compound 6, (1S,2S,12bS,12cS)-1-ol-2-Chloro-2,4,5,7,12b,12c-hexahydro-1H-[1,3]Dioxolo[4,5-j]pyrrolo[3,2,1-de]phenanthridine]", "values": [{"measurement": "IC50", "setting": "[4]", "value": "> 72.7", "unit": "µM"}, {"measurement": "Therapeutic ratio", "setting": "[5]; MTT IC50", "value": "> 11"}]}, {"compound": "CC(=O)O[C@H]1[C@H]2c3cc4c(cc3CN3CC[C@H](C[C@@H]1OC(C)=O)[C@H]23)OCO4", "note": "[compound 9, (1S,2S,3aR,12bS,12cR)-1,2-Diol-2,3,3a,4,5,7,12b,12c-octahydro-1H-[1,3]dioxolo[4,5-j]pyrrolo[3,2,1-de]phenanthridine diacetate]", "values": [{"measurement": "IC50", "setting": "B16F10 melanoma cells; [16]", "value": "> 10", "unit": "µM"}, {"measurement": "IC50", "setting": "[8]; [17]", "value": "> 10", "unit": "µM"}, {"measurement": "IC50", "setting": "SKMEL-28 melanoma cells; [15]", "value": "> 10", "unit": "µM"}, {"measurement": "IC50", "setting": "[10]; [18]", "value": "> 10", "unit": "µM"}, {"measurement": "IC50", "setting": "[11]; [19]", "value": "> 10", "unit": "µM"}, {"measurement": "IC50", "setting": "[12]; [20]", "value": "> 10", "unit": "µM"}]}, {"compound": "CC(=O)O[C@H]1[C@H]2c3cc4c(cc3CN3CC[C@@H](C[C@@H]1OC(C)=O)[C@H]23)OCO4", "note": "[compound 11, (1α,2β,12β)-1,2-Diol-9,10-[methylenebis(oxy)]-galanthan-diacetate]", "values": [{"measurement": "IC50", "setting": "B16F10 melanoma cells; [16]", "value": "> 10", "unit": "µM"}, {"measurement": "IC50", "setting": "[8]; [17]", "value": "> 10", "unit": "µM"}, {"measurement": "IC50", "setting": "SKMEL-28 melanoma cells; [15]", "value": "> 10", "unit": "µM"}, {"measurement": "IC50", "setting": "[10]; [18]", "value": "> 10", "unit": "µM"}, {"measurement": "IC50", "setting": "[11]; [19]", "value": "> 10", "unit": "µM"}, {"measurement": "IC50", "setting": "[12]; [20]", "value": "> 10", "unit": "µM"}]}, {"compound": "C1=C2CCN3Cc4cc5c(cc4[C@H]([C@@H]4O[C@H]14)[C@@H]23)OCO5", "note": "[compound 14, (1α,2α)-3,12-didehydro-1,2-epoxy-9,10-[methylenebis(oxy)]-galanthan]", "values": [{"measurement": "IC50", "setting": "[4]; mean of three normal cell lines", "value": "24.9 ± 8.2", "unit": "µM"}, {"measurement": "Therapeutic ratio", "setting": "[5]; MTT IC50", "value": 5}, {"measurement": "IC50", "setting": "[9]; mean of six cancer cell lines", "value": "5.3 ± 1.2", "unit": "µM"}]}, {"compound": "COc1cc2c(cc1O)[C@@H]1[C@H](O)[C@@H](O)C=C3CCN(C2)[C@H]31", "note": "[compound 18, (1S,2S,11bS,11cS)-1,2,10-triol-2,4,5,7,11b,11c-hexahydro-9-methoxy-1H-pyrrolo[3,2,1-de]phenanthridine]", "values": [{"measurement": "IC50", "setting": "[4]", "value": "63.3 ± 7.3", "unit": "µM"}, {"measurement": "Therapeutic ratio", "setting": "[5]; MTT IC50", "value": 7}, {"measurement": "IC50", "setting": "[9]", "value": "9 ± 1.3", "unit": "µM"}]}, {"compound": "c1cc2c3c(c1)-c1cc4c(cc1CN3CC2)OCO4", "note": "[compound 20, 4,5-dihydro-7H-[1,3]Dioxolo[4,5-j]pyrrolo[3,2,1-de]phenanthridine]", "values": [{"measurement": "Therapeutic ratio", "setting": "[5]; MTT IC50", "value": 2}, {"measurement": "IC50", "setting": "[9]", "value": "11.6 ± 3.4", "unit": "µM"}, {"measurement": "IC50", "setting": "SKMEL-28 melanoma cells; Homo sapiens, SK-MEL-28, 72 h, read-out: IC50 In Vitro Growth Inhibitory Values", "value": "20.9 ± 1.2", "unit": "µM"}]}, {"compound": "COC1=C[C@@H]2CCN3Cc4cc5c(cc4[C@@H]([C@H]23)[C@@H]1O)OCO5", "note": "[compound 22, (1S,3aS,12bS,12cS)-1-ol-2-methoxy-3a,4,5,7,12b,12c-hexahydro-1H-[1,3]Dioxolo[4,5-j]pyrrolo[3,2,1-de]phenanthridine]", "values": [{"measurement": "IC50", "setting": "[4]", "value": "> 99.2", "unit": "µM"}, {"measurement": "Therapeutic ratio", "setting": "[5]; MTT IC50", "value": "> 13"}]}, {"compound": "O=C1N[C@@H]2C(=C[C@H](O)[C@@H](O)[C@H]2O)c2cc3c(c(O)c21)OCO3", "note": "[narciclasine]", "values": [{"measurement": "pro-apoptotic effects (AV/PI staining)", "setting": "[13]", "value": "induced significant pro-apoptotic effects"}, {"measurement": "apoptosis induction", "setting": "[14]", "value": "unable to induce apoptosis"}, {"measurement": "CYP3A4 inhibitory activity", "setting": "CYP3A4", "value": "does"}]}]}
